Sampled rows, rich in hits. Any-hit rate of the full collection: about 1%.
KLK5 inh = human KLK5 protease inhibitors, primary screen, biochemical, 1536-well | recombinant hK5, fluorogenic AMC substrate cleavage | inhibition, % at 5 µM | actives 0.59% (n = 210,000) | Kallikrein-5 (Homo sapiens), Q9Y337;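 active = inhibition of 40% or more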;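 note: 0% = enzyme controls without compound and 100% = no-enzyme blanks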
FXIIa inh = human FXIIa protease inhibitors, primary screen, biochemical, 1536-well. Coagulation factor XII (Homo sapiens), P00748. purified FXIIa, Boc-QGR-AMC fluorogenic substrate, 2 h. inhibition, % at 5 µM. actives 0.3% (n = 220,000). AID 800, 2007; in the data active = inhibition above about 40%;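 note: 0% = enzyme with no compound and 100% = blank without enzyme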
Target sequence (P00748 20-372 limits assumed): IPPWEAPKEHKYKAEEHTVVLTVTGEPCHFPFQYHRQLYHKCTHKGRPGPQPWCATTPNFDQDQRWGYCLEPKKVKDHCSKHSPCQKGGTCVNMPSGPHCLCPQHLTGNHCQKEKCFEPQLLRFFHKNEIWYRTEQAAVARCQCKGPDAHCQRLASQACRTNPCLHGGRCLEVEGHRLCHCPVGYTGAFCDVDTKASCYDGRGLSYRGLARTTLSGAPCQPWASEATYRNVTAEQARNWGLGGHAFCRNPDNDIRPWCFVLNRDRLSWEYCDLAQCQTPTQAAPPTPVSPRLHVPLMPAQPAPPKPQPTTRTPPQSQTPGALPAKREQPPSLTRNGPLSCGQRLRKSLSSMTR
Target sequence (P00748 373-615 limits assumed): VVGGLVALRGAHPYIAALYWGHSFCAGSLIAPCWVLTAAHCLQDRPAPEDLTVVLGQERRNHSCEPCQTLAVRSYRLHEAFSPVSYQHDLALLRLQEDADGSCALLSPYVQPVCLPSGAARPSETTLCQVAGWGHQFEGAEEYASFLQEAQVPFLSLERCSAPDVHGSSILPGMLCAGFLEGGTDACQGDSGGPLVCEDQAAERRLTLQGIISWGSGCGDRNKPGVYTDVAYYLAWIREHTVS
FXIa inh 1536 = human FXIa protease inhibitors, primary screen, biochemical, 1536-well. purified FXIa, Boc-Glu-Ala-Arg-AMC fluorogenic substrate. inhibition, % at 5 µM. actives 0.14% (n = 220,000);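 active = inhibition of at least 40%; inactive = inhibition below 40%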;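 note: fluorescence of freed AMC excited at 355 nm; 0% = enzyme without compound and 100% = no enzyme blank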
thrombin 1536 = human alpha-thrombin inhibitors, primary screen, counter-screen for coagulation protease inhibitor project, biochemical, 1536-well, fluorogenic AMC substrate; Boc-VPR-AMC fluorogenic substrate cleavage; inhibition, % at 5 µM; actives 0.26% (n = 220,000);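 active = inhibition at or above 40%; inactive = inhibition below 40%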;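 note: 0% = enzyme with no compound and 100% = wells without enzyme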
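System: Human alpha-thrombin protein | Medium: pH 7.5 Tris (50 mM) with NaCl 150 mM, Tween 20 0.05% | Times: Enzyme reaction carried out at room temperature | Detection: AMC fluorescence, 355/460 nm | Evaluation: Percent inhibition scaled between no-compound controls and no-enzyme blanks | Benchmarks: Enzyme without compound as high, wells lacking enzyme as low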
* marks the source's active call; other numbers are inactive results; . = no result shown.

SMILES | KLK5 inh | FXIIa inh | FXIa inh 1536 | thrombin 1536
Cn1c(N)c(C(=O)COC(=O)CSc2ccccc2)c(=O)n(C)c1=O | -11 | 12 | 6 | -4
Cc1ccc(S(=O)(=O)NC2(C(F)(F)F)NC(=O)N(C)C2=O)cc1 (stereo not given) | 67* | 22 | 7 | 14
Cc1nc(NCCc2ccc(F)cc2)c(C#N)c(C)c1[N+](=O)[O-] | -8 | 4 | -2 | -13
COCC(=O)Nc1nc(-c2ccccc2)ns1 | 58* | 24 | -11 | 19
CCOc1cccc2c1OC1(C)CC2NC(=O)N1Cc1ccccc1 (stereo not given) | 38 | 37 | 62* | 4
COc1ccc(CC(=O)n2nc(-c3ccccc3)nc2NCc2ccco2)cc1 | -19 | 13 | 6 | 93*
NC(=O)CSc1nnc(-c2ccccn2)n1N | -8 | 7 | -3 | -5
COc1cc(/C=N/NC(=O)c2ccc(CN3C(=O)c4cccc5cccc3c45)cc2)cc(OC)c1O | 24 | 27 | 50* | 13
COc1ccc2[nH]c(C(=O)O)c(CCN3C(=O)c4cccc([N+](=O)[O-])c4C3=O)c2c1 | -2 | 4 | 10 | 0
Cc1ccc(-c2cc(C(F)F)n3ncc(C(=O)N4CCN(c5ccccn5)CC4)c3n2)cc1 | 14 | -4 | -11 | -5
COc1ccc(S(=O)(=O)N2CCCCC2)cc1NC(=O)CN(C)C1CCCCC1 | 19 | 49* | 30 | .
CC(=O)n1nc(-c2ccc(C)cc2)nc1NCc1ccc(F)cc1 | -24 | -7 | -9 | 94*
CCC(C)(C)NC(=O)/C=C/c1ccc(OC)c(S(=O)(=O)N2CCOCC2)c1 | 43* | 24 | 12 | 18
CC(C)c1c(O)c2c(n(-c3ccccc3)c1=O)CCCC2 | -3 | 3 | -4 | -4
CCOC(=O)C1=C(C)NC(=S)N(C(C)=O)C1c1ccc(OC)c(OC)c1 (stereo not given) | 48* | 48* | 17 | 21
O=C(NNC(=O)C(c1ccccc1)c1ccccc1)c1cccs1 | 56* | 25 | 19 | 104*
Cc1cccc(NC(=O)c2csnn2)n1 | -5 | 2 | -6 | -9
COc1cccc(CNc2ccc(S(N)(=O)=O)cc2)c1OC | 31 | 107* | 6 | 18
CSc1ccccc1NC(=O)CN(C)CC(=O)Nc1ccccc1F | -12 | 16 | 9 | 2
CCOC(=O)C1=C(CN2CCN(CCC#N)CC2)NC(=O)NC1c1ccc2c(c1)OCO2 (stereo not given) | -12 | -1 | -7 | -2
CCc1nccn1C(=O)c1cnn2c(C(F)F)cc(-c3ccccc3)nc12 | 2 | 16 | 11 | 76*
Cc1cc(C)nc(S/C=C/C(=O)c2ccc(F)cc2)n1 | -5 | 0 | -7 | -11
O=C(O)CSc1nnc(-c2ccco2)o1 | -17 | 26 | -5 | -8
COc1cccc2sc(/N=C/N(C)C)nc12 | 35 | 46* | 24 | 22
O=C(CS)Nc1ccc2ccccc2c1 | -1 | 4 | -1 | -7
SMILES | KLK5 inh | FXIIa inh | FXIa inh 1536 | thrombin 1536
Fc1ccc(Cn2cccc2C2=NC(c3ccccc3)CO2)cc1 (stereo not given) | -8 | 3 | -2 | -10
COc1ccc(C2CC(c3ccc(Br)cc3)=NN2C(=O)CSC2=NCCS2)cc1 (stereo not given) | -17 | 15 | 5 | 2
CCCOC(=O)CCCCCCCCC(O)CN1CCCCC1 (stereo not given) | 0 | 5 | 1 | .
CCOC(=O)CC1C(=O)NCCN1C(=O)c1c(F)cccc1F (stereo not given) | 11 | 10 | -23 | -2
O=C1c2[nH]nc(-c3ccccc3O)c2C(c2ccccc2F)N1Cc1ccco1 (stereo not given) | 41* | 22 | 15 | 23
CSC1=N/C(=C\c2ccc(C)o2)C(=O)S1 | 102* | 21 | 2 | 104*
COc1ccccc1C(=O)n1nc(-c2cccnc2)nc1NCc1ccccc1 | 0 | 3 | 15 | .
COc1ccc(C(NC(=O)N2CC(C)OC(C)C2)C(Cl)(Cl)Cl)cc1F (stereo not given) | -7 | 2 | -9 | -12
COc1cc(OC)cc(-c2n[nH]c(=S)n2-c2ccc3c(c2)OCCO3)c1 | 16 | . | 35 | 41*
Cc1ccc(C)c(NC(=O)CN(C)C(=O)CCN2C(=O)c3ccccc3C2=O)c1 | 53* | 46* | 4 | 8
COc1ccccc1CN(CC(=O)NCc1ccco1)C(=O)CNS(=O)(=O)c1ccc(C)cc1 | -5 | 21 | 8 | 56*
O=S(=O)(CC(c1ccccc1)N1CCCCC1)c1ccc(Cl)cc1 (stereo not given) | 48* | 16 | 5 | 6
Cc1nc2ccccc2c(=O)n1NC(=O)c1cc(Br)ccc1Cl | 43* | 22 | 47* | 51*
COc1cc(CNC2CCCC2)cc(Br)c1OCC(=O)Nc1ccccc1C | 0 | 14 | 6 | .
COc1ccc(CC(=O)Nc2ccc(-c3ccc4nnc(C)n4n3)cc2)cc1OC | 0 | 10 | -1 | 0
COc1ccc(S(=O)(=O)NCCc2nnc3ccc(SCc4cccnc4)nn23)cc1 | . | 21 | 6 | 8
COc1ccc(S(=O)(=O)N=C2C=C(C)C(=O)C(C)=C2)cc1 | 0 | 17 | -3 | 1
Cc1cc(C)nc(SCC(=O)c2cc3ccccc3oc2=O)n1 | -13 | -2 | 4 | -6
CCCc1nc2sc3c(=O)n(N)cnc3c2c2c1CCCC2 | -20 | 2 | -13 | -13
COc1ccc(-c2ccc3c(n2)sc2c(=O)[nH]c(=O)[nH]c23)cc1OC | -4 | 0 | 3 | -4
COc1ccc(NC(=O)CC2C(=O)N(C)C(=S)N2Cc2ccncc2)cc1 (stereo not given) | -12 | 4 | 0 | 5
CN(C)c1cccc(C(=O)n2cc(C(=O)c3cc(F)ccc3O)cn2)c1 | 32 | 41* | 4 | 16
COc1ccc2c(c1)C(c1ccc(N3CCOCC3)cc1)=NNC(c1cccnc1)=N2 | 94* | 13 | 7 | 28
CCOC(=O)c1cnc(Nc2nc3ccccc3o2)nc1CN1CCN(C)CC1 | -260 | -8 | -11 | -2
Cc1ccc(S(=O)(=O)CCN2C=CC(C(F)(F)F)=NCC2)cc1 | 34 | 41* | 21 | 4
SMILES | KLK5 inh | FXIIa inh | FXIa inh 1536 | thrombin 1536
Cc1ccc(NC(=O)CCn2cccc2)cc1C | 32 | 43* | 14 | 32
COc1ccc(CNC(=O)CCS(=O)(=O)Cc2cccc(Cl)c2)c(OC)c1 | -2 | 8 | 3 | 2
Cc1ccc(NC(=O)CSCC(N)=O)cc1C | 42* | 42* | 9 | 11
COc1ccccc1OCC(O)CN1C(=O)NC(C)(C)C1=O (stereo not given) | 64* | 19 | 3 | 15
Cc1ccc(S(=O)(=O)N2CCN(CC(=O)N/N=C\c3cccnc3)CC2)cc1 | 41* | 6 | 11 | 11
COc1ccc(C(=O)NC(=S)NNC(=O)CNC(=O)C2CCCCC2)cc1 | -8 | 4 | -5 | 4

High-throughput results from PubChem BioAssay.
